Measurements reported in ChEMBL document CHEMBL1629686, “Substrate selectivity and a novel role in inhibitor discrimination by residue 237 in the KPC-2 beta-lactamase” (Antimicrob Agents Chemother, 2010).
≈ marks a conversion by molar mass, not a printed value.

Legend:
[1] = tested on: Escherichia coli; assay: Antimicrobial activity against Escherichia coli DH10B harboring beta-lactamase KPC-2 T237F mutant by agar dilution method; type: functional; settings: K-12 DH10B
Procedure, shortened: (§1)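 LB agar dilution MICs followed CLSI criteria, with inocula applied by Steers replicator. […] Piperacillin-tazobactam was tested at an 8:1 ratio. Wild-type and mutant blaKPC-2 were carried on pBC SK(+), or wild type on pBR322-catI, in E. coli DH10B.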

[2] = tested on: Escherichia coli; assay: Antimicrobial activity against Escherichia coli DH10B harboring beta-lactamase KPC-2 T237I mutant by agar dilution method; type: functional; settings: K-12 DH10B; procedure, shortened: as §1
[3] = tested on: Escherichia coli; assay: Antimicrobial activity against Escherichia coli DH10B by agar dilution method in presence of beta-lactamase inhibitor clavulanic acid; type: functional; settings: K-12 DH10B
Procedure, shortened: (§2)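 LB agar dilution MICs per CLSI criteria, inoculated with a Steers replicator. […] Strains: E. coli DH10B alone, DH10B carrying empty pBC SK(+), or DH10B carrying pBC SK(+)-blaKPC-2 position 237 variants made by site-saturation mutagenesis and confirmed by sequencing. Plasmid selection used 20 mg/liter chloramphenicol.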

[4] = tested on: Escherichia coli; assay: Antimicrobial activity against Escherichia coli DH10B harboring beta-lactamase KPC-2 T237S mutant by agar dilution method; type: functional; settings: K-12 DH10B; procedure, shortened: as §1
[5] = tested on: Escherichia coli; assay: Antimicrobial activity against Escherichia coli DH10B harboring beta-lactamase KPC-2 T237M mutant by agar dilution method in presence of beta-lactamase inhibitor Sulbactam; type: functional; settings: K-12 DH10B
Procedure, shortened: (§3)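 LB agar dilution MICs by CLSI criteria, applied with a Steers replicator. […] Hosts were E. coli DH10B carrying pBC SK(+) with wild-type blaKPC-2 or a position 237 variant.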

[6] = tested on: Escherichia coli; assay: Antimicrobial activity against Escherichia coli DH10B harboring beta-lactamase KPC-2 T237L mutant by agar dilution method; type: functional; settings: K-12 DH10B; procedure, shortened: as §1
[7] = tested on: Escherichia coli; assay: Antimicrobial activity against Escherichia coli DH10B harboring plasmid […] by agar dilution method; type: functional; settings: K-12 DH10B; procedure, shortened: as §1
[8] = tested on: Escherichia coli; assay: Antimicrobial activity against Escherichia coli DH10B harboring beta-lactamase KPC-2 T237G mutant by agar dilution method; type: functional; settings: K-12 DH10B; procedure, shortened: as §1
[9] = tested on: Escherichia coli; assay: Antimicrobial activity against Escherichia coli DH10B harboring beta-lactamase KPC-2 T237K mutant by agar dilution method; type: functional; settings: K-12 DH10B; procedure, shortened: as §1
[10] = tested on: Escherichia coli; assay: Antimicrobial activity against Escherichia coli DH10B harboring beta-lactamase KPC-2 T237C mutant by agar dilution method in presence of beta-lactamase inhibitor Sulbactam; type: functional; settings: K-12 DH10B; procedure, shortened: as §2
[11] = tested on: Escherichia coli; assay: Antimicrobial activity against Escherichia coli DH10B harboring beta-lactamase KPC-2 T237A mutant by agar dilution method in presence of beta-lactamase inhibitor Sulbactam; type: functional; settings: K-12 DH10B; procedure, shortened: as §3
[12] = tested on: Escherichia coli; assay: Antimicrobial activity against Escherichia coli DH10B harboring plasmid pBR322-catI carrying beta-lactamase KPC-2 by agar dilution method in presence of beta-lactamase inhibitor clavulanic acid; type: functional; settings: K-12 DH10B
[13] = tested on: Klebsiella pneumoniae; assay: Antimicrobial activity against Klebsiella pneumoniae 1534 expressing beta-lactamase KPC-2 by agar dilution method; type: functional
Procedure, shortened: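 MICs were determined by LB agar dilution following CLSI criteria, with a Steers replicator. […] Piperacillin-tazobactam was kept at an 8:1 ratio.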

[14] = tested on: Escherichia coli; assay: Antimicrobial activity against Escherichia coli DH10B harboring beta-lactamase KPC-2 T237N mutant by agar dilution method in presence of beta-lactamase inhibitor Sulbactam; type: functional; settings: K-12 DH10B; procedure, shortened: as §3
[15] = tested on: Escherichia coli; assay: Antimicrobial activity against Escherichia coli DH10B harboring beta-lactamase KPC-2 T237S mutant by agar dilution method in presence of beta-lactamase inhibitor Sulbactam; type: functional; settings: K-12 DH10B; procedure, shortened: as §3
[16] = tested on: Escherichia coli; assay: Antimicrobial activity against Escherichia coli DH10B harboring beta-lactamase KPC-2 T237V mutant by agar dilution method; type: functional; settings: K-12 DH10B; procedure, shortened: as §1
[17] = tested on: Escherichia coli; assay: Antimicrobial activity against Escherichia coli DH10B harboring plasmid pBR322-catI carrying beta-lactamase KPC-2 by agar dilution method; type: functional; settings: K-12 DH10B; procedure, shortened: as §1
[18] = tested on: Escherichia coli; assay: Antimicrobial activity against Escherichia coli DH10B harboring beta-lactamase KPC-2 T237H mutant by agar dilution method; type: functional; settings: K-12 DH10B; procedure, shortened: as §1
[19] = tested on: Escherichia coli; assay: Antimicrobial activity against Escherichia coli DH10B harboring beta-lactamase KPC-2 T237Q mutant by agar dilution method; type: functional; settings: K-12 DH10B; procedure, shortened: as §1
[20] = tested on: Escherichia coli; assay: Antimicrobial activity against Escherichia coli DH10B harboring beta-lactamase KPC-2 T237L mutant by agar dilution method in presence of beta-lactamase inhibitor clavulanic acid; type: functional; settings: K-12 DH10B; procedure, shortened: as §3
[21] = tested on: Escherichia coli; assay: Antimicrobial activity against Escherichia coli DH10B harboring beta-lactamase KPC-2 T237N mutant by agar dilution method; type: functional; settings: K-12 DH10B; procedure, shortened: as §1
[22] = tested on: Escherichia coli; assay: Antimicrobial activity against Escherichia coli DH10B harboring beta-lactamase KPC-2 T237P mutant by agar dilution method; type: functional; settings: K-12 DH10B; procedure, shortened: as §1
[23] = tested on: Escherichia coli; assay: Antimicrobial activity against Escherichia coli DH10B harboring beta-lactamase KPC-2 T237W mutant by agar dilution method; type: functional; settings: K-12 DH10B; procedure, shortened: as §1
[24] = tested on: Escherichia coli; assay: Antimicrobial activity against Escherichia coli DH10B harboring beta-lactamase KPC-2 T237E mutant by agar dilution method in presence of beta-lactamase inhibitor Sulbactam; type: functional; settings: K-12 DH10B; procedure, shortened: as §3
[25] = tested on: Escherichia coli; assay: Antimicrobial activity against Escherichia coli DH10B harboring beta-lactamase KPC-2 T237R mutant by agar dilution method; type: functional; settings: K-12 DH10B; procedure, shortened: as §1
[26] = tested on: Escherichia coli; assay: Antimicrobial activity against Escherichia coli DH10B harboring beta-lactamase KPC-2 T237A mutant by agar dilution method; type: functional; settings: K-12 DH10B; procedure, shortened: as §1
[27] = tested on: Escherichia coli; assay: Antimicrobial activity against Escherichia coli DH10B harboring beta-lactamase KPC-2 T237E mutant by agar dilution method; type: functional; settings: K-12 DH10B; procedure, shortened: as §1
[28] = tested on: Escherichia coli; assay: Antimicrobial activity against Escherichia coli DH10B harboring beta-lactamase KPC-2 T237M mutant by agar dilution method; type: functional; settings: K-12 DH10B; procedure, shortened: as §1
[29] = tested on: Escherichia coli; assay: Antimicrobial activity against Escherichia coli DH10B harboring beta-lactamase KPC-2 T237D mutant by agar dilution method; type: functional; settings: K-12 DH10B; procedure, shortened: as §1
[30] = tested on: Escherichia coli; assay: Antimicrobial activity against Escherichia coli DH10B harboring beta-lactamase KPC-2 T237C mutant by agar dilution method; type: functional; settings: K-12 DH10B; procedure, shortened: as §1
[31] = tested on: Escherichia coli; assay: Antimicrobial activity against Escherichia coli DH10B harboring beta-lactamase KPC-2 T237Y mutant by agar dilution method; type: functional; settings: K-12 DH10B; procedure, shortened: as §1
[32] = tested on: Escherichia coli; assay: Antimicrobial activity against Escherichia coli DH10B harboring plasmid pBC SK(+) carrying wild type beta-lactamase KPC-2 by agar dilution method; type: functional; settings: K-12 DH10B; procedure, shortened: as §1
[33] = tested on: Escherichia coli; assay: Antimicrobial activity against Escherichia coli DH10B by agar dilution method; type: functional; settings: K-12 DH10B; procedure, shortened: as §1
[34] = tested on: Escherichia coli; assay: Antimicrobial activity against Escherichia coli DH10B harboring beta-lactamase KPC-2 T237L mutant by agar dilution method in presence of beta-lactamase inhibitor Sulbactam; type: functional; settings: K-12 DH10B; procedure, shortened: as §3
[35] = tested on: Klebsiella pneumoniae; assay: microbe, parasite or virus in culture; settings: 1534
[36] = tested on: Escherichia coli; assay: Antimicrobial activity against Escherichia coli DH10B harboring beta-lactamase KPC-2 T237P mutant by agar dilution method in presence of beta-lactamase inhibitor Tazobactam; type: functional; settings: K-12 DH10B
Procedure, shortened: (§4)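 LB agar dilution MICs by CLSI criteria, inoculated with a Steers replicator. […] Strains were E. coli DH10B with or without pBC SK(+) carrying wild-type blaKPC-2 or a position 237 variant.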

[37] = tested on: Escherichia coli; assay: Antimicrobial activity against Escherichia coli DH10B harboring beta-lactamase KPC-2 T237V mutant by agar dilution method in presence of beta-lactamase inhibitor Tazobactam; type: functional; settings: K-12 DH10B; procedure, shortened: as §4
[38] = tested on: Escherichia coli; assay: Antimicrobial activity against Escherichia coli DH10B harboring beta-lactamase KPC-2 T237C mutant by agar dilution method in presence of beta-lactamase inhibitor Tazobactam; type: functional; settings: K-12 DH10B; procedure, shortened: as §4
[39] = tested on: Escherichia coli; assay: Antimicrobial activity against Escherichia coli DH10B harboring beta-lactamase KPC-2 T237A mutant by agar dilution method in presence of beta-lactamase inhibitor Tazobactam; type: functional; settings: K-12 DH10B; procedure, shortened: as §4
[40] = tested on: Escherichia coli; assay: Antimicrobial activity against Escherichia coli DH10B harboring beta-lactamase KPC-2 T237F mutant by agar dilution method in presence of beta-lactamase inhibitor Tazobactam; type: functional; settings: K-12 DH10B; procedure, shortened: as §4

Compound	MIC [1] [µg/mL]	MIC [2] [µg/mL]	MIC [4] [µg/mL]	MIC [6] [µg/mL]	MIC [7] [µg/mL]	MIC [8] [µg/mL]	MIC [9] [µg/mL]	MIC [13] [µg/mL]	MIC [16] [µg/mL]	MIC [17] [µg/mL]	MIC [18] [µg/mL]	MIC [19] [µg/mL]	MIC [21] [µg/mL]	MIC [22] [µg/mL]	MIC [23] [µg/mL]	MIC [25] [µg/mL]	MIC [26] [µg/mL]	MIC [27] [µg/mL]	MIC [28] [µg/mL]	MIC [29] [µg/mL]	also measured
CC1(C)S[C@@H]2[C@H](NC(=O)[C@H](N)c3ccccc3)C(=O)N2[C@H]1C(=O)O [AMPICILLIN]	16 (≈ 45.8 µM)	64 (≈ 183 µM)	512 (≈ 1470 µM)	64 (≈ 183 µM)	1 (≈ 2.86 µM)	128 (≈ 366 µM)	1 (≈ 2.86 µM)	8190 (≈ 23400 µM)	128 (≈ 366 µM)	4100 (≈ 11700 µM)	64 (≈ 183 µM)	256 (≈ 733 µM)	32 (≈ 91.6 µM)	1 (≈ 2.86 µM)	16 (≈ 45.8 µM)	4 (≈ 11.4 µM)	256 (≈ 733 µM)	32 (≈ 91.6 µM)	128 (≈ 366 µM)	16 (≈ 45.8 µM)	MIC [3]: 1 µg/mL; MIC [5]: 16 µg/mL; MIC [10]: 1 µg/mL; MIC [11]: 64 µg/mL; MIC [12]: 32 µg/mL; MIC [14]: 8 µg/mL; MIC [15]: 128 µg/mL; MIC [20]: 8 µg/mL; MIC [24]: 8 µg/mL; MIC [30]: 4 µg/mL (≈ 11.4 µM); MIC [31]: 16 µg/mL (≈ 45.8 µM); MIC [32]: 256 µg/mL (≈ 733 µM); MIC [33]: 1 µg/mL (≈ 2.86 µM); MIC [34]: 16 µg/mL; MIC [35]: 32 µg/mL (≈ 91.6 µM)
CCN1CCN(C(=O)N[C@@H](C(=O)N[C@@H]2C(=O)N3[C@@H]2SC(C)(C)[C@@H]3C(=O)O)c2ccccc2)C(=O)C1=O [PIPERACILLIN]	4 (≈ 7.73 µM)	8 (≈ 15.5 µM)	128 (≈ 247 µM)	16 (≈ 30.9 µM)	2 (≈ 3.86 µM)	16 (≈ 30.9 µM)	1 (≈ 1.93 µM)	1020 (≈ 1980 µM)	16 (≈ 30.9 µM)	1020 (≈ 1980 µM)	8 (≈ 15.5 µM)	64 (≈ 124 µM)	8 (≈ 15.5 µM)	1 (≈ 1.93 µM)	8 (≈ 15.5 µM)	4 (≈ 7.73 µM)	64 (≈ 124 µM)	8 (≈ 15.5 µM)	32 (≈ 61.8 µM)	4 (≈ 7.73 µM)	MIC [36]: 0.5 µg/mL; MIC [37]: 2 µg/mL; MIC [38]: 0.5 µg/mL; MIC [39]: 4 µg/mL; MIC [40]: 0.5 µg/mL; MIC [30]: 4 µg/mL (≈ 7.73 µM); MIC [31]: 4 µg/mL (≈ 7.73 µM); MIC [32]: 128 µg/mL (≈ 247 µM); MIC [33]: 2 µg/mL (≈ 3.86 µM)
